“And” between values parts separate entries of the source, which are not always exact repeats. Equal values may be shown once.

Usually IC50 stands for the concentration at which inhibition is half-maximal. The EC50 is the midpoint of the concentration-response curve.

One assay concerns CCR2. The following applies: read-out: IC50 in CCR2 calcium flux assay; previously reported activity; cited from earlier work. On the technique in general: A change in cytosolic calcium serves as a functional read-out for many receptors and channels.
Assay [1] concerns the target T1, hCCR2 (Homo sapiens, UniProt P41597).
T1 sequence (P41597 1-360 isoform P41597-2): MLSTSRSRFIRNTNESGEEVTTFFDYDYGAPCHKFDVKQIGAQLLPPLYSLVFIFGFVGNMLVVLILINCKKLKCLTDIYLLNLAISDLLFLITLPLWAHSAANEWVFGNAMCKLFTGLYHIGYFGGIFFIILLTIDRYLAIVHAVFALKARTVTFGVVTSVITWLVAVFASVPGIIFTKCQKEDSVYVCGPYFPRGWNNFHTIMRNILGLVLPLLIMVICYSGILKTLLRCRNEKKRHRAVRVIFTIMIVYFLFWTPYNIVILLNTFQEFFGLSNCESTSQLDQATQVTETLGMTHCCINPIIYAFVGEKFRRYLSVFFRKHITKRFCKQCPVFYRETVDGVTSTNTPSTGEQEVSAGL
The assay can be described thus: [3H]-CCR2-RA-[R] displacement binding assay on U2OS-CCR2b membranes. The following applies: displacement of ∼6 nM [3H]-CCR2-RA-[R] from U2OS cells stably expressing CCR2, 25 °C. The essentials: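 U2OS-CCR2b membranes (15–20 μg protein) were incubated with ~6 nM [3H]-CCR2-RA-[R] and at least 6 competitor concentrations. Buffer: 50 mM Tris-HCl, 5 mM MgCl2, 0.1% CHAPS, pH 7.4. Incubation 2 h at 25 °C. Rapid GF/B filtration, ten washes with ice-cold buffer (0.05% CHAPS), scintillation counting. Mean ± SEM of ≥3 experiments in duplicate.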

In assay [2] the target is T1, hCCR2. As to the kind of experiment: Tango β-arrestin recruitment assay in U2OS-CCR2 cells. In kind it is cell-based. The settings on record: inhibition of CCL2-induced β-arrestin recruitment in U2OS-CCR2. Summed up: (§1)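 Tango bla U2OS cells (human CCR2b or CCR5) were trypsinized and seeded at 10 000 cells/well in FreeStyle medium. Agonist mode: CCL2 or CCL3 for 16 h, 37 °C, 5% CO2. Antagonist mode: 30 min room-temperature preincubation with increasing compound (≤0.5% DMSO final), then 16 h with EC80 CCL2 (5 nM, CCR2) or CCL3 (14 nM, CCR5). LiveBLAzer-FRET B/G substrate 2 h; excitation 400 nm, 460/535 nm emission ratio.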
Background: Arrestin recruitment assays detect the binding of arrestin to an activated receptor.

Assay [3] concerns the target T2, hCCR5 (Homo sapiens, UniProt P51681). As to the kind of experiment: Tango β-arrestin recruitment assay in U2OS-CCR5 cells. In kind it is cell-based. Summed up:
as §1

Assay [4] addresses T2, hCCR5. The assay can be described thus: CCL3-stimulated [35S]GTPγS binding assay on U2OS-CCR5 membranes. In kind it is biochemical. The following applies: CCL3 alone, U2OS-CCR5, 25 °C. The essentials:
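Membranes from Tango U2OS cells stably expressing human CCR5 (10 μg, with 0.25 mg/mL saponin) were preincubated 30 min at 25 °C with 5 μM GDP and increasing CCL3. Then 0.3 nM [35S]GTPγS was added for 90 min at 25 °C. Stopped with ice-cold Tris/MgCl2, then GF/B filtration. Nonlinear regression.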
(In general: GTPγS resists hydrolysis and so accumulates on activated G proteins.)

T2 sequence (P51681 whole entry): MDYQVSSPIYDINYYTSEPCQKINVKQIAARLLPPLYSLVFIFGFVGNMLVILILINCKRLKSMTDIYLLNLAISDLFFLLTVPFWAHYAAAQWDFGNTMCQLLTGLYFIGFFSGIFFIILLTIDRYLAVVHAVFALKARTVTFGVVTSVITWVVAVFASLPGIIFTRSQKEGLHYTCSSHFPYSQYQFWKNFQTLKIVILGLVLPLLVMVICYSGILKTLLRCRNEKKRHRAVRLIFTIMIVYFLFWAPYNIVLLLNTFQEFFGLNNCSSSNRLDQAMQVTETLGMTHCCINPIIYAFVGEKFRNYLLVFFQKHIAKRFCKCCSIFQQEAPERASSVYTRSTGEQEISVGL

On to `O=c1c(Cc2cccc(Cl)c2)c(C2CC2)[nH]c2ncnn12` [Compound 6, 6-(3-Chlorobenzyl)-5-cyclopropyl[1,2,4]triazolo[1,5-a]pyrimidin-7(4H)-one], for which, in the assay with CCR2, the IC50 is around 20 nM. The “pKi ± SEM” value on hCCR2 [1] was 8.76 ± 0.01.

With `Nc1nc2[nH]c(C3CC3)c(Cc3cccc(Cl)c3)c(=O)n2n1` [Compound 8, 2-Amino-6-(3-chlorobenzyl)-5-cyclopropyl[1,2,4]triazolo[1,5-a]pyrimidin-7(4H)-one], the figures for the “Hill slope (nH)” value at hCCR2 [2] and on hCCR5 [3] (inhibition of CCL3-induced β-arrestin recruitment in U2OS-CCR5) were −2.7 and −2.2 ± 0.3, respectively. Also, the IC50 with CCR2 was 16 nM and ~20 nM. The “pKi ± SEM” value at hCCR2 [1] is 8.90 ± 0.04.

Take “CCL3: human recombinant chemokine, endogenous agonist of CCR5”: in the assay with hCCR5 [4], a half-maximal effect (EC50) was put at 4 nM, the “Emax ± SEM (%)” value was 108 ± 2% and the “pEC50 ± SEM” value is recorded as 8.42 ± 0.06. Further, in the assay with hCCR5 [3] (agonist, U2OS-CCR5), the “pEC50 of β-arrestin recruitment” value turned out to be 8.3 ± 0.08 and the “pEC80 of β-arrestin recruitment” value was found to be 7.9 ± 0.08. The EC50 with hCCR5 [3] (read-out: EC50 of β-arrestin recruitment, agonist, U2OS-CCR5) was 6 nM.

The values are drawn from article PMC6935887 (Journal of Medicinal Chemistry, 2019).
